Data published in ChEMBL document CHEMBL1141492, “Potent, exceptionally selective, orally bioavailable inhibitors of TNF-alpha Converting Enzyme (TACE): novel 2-substituted-1H-benzo[d]imidazol-1-yl)methyl)benzamide P1' substituents” (Bioorg Med Chem Lett, 2008).

Legend:
[1] = molecular target: Matrix metalloproteinase-16 (Homo sapiens, UniProt P51512); experiment: Inhibition of MMP16
Blood = experiment: Reduction of LPS-induced TNFalpha in human whole blood; format: functional, tissue-based
How it was run: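 LPS-induced TNF-α production in human whole blood; suppression of TNF-α measured.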

[2] = molecular target: Matrix metalloproteinase-9 (Homo sapiens, UniProt P14780); experiment: Inhibition of MMP9
Chain of Matrix metalloproteinase-9 (P14780 whole entry): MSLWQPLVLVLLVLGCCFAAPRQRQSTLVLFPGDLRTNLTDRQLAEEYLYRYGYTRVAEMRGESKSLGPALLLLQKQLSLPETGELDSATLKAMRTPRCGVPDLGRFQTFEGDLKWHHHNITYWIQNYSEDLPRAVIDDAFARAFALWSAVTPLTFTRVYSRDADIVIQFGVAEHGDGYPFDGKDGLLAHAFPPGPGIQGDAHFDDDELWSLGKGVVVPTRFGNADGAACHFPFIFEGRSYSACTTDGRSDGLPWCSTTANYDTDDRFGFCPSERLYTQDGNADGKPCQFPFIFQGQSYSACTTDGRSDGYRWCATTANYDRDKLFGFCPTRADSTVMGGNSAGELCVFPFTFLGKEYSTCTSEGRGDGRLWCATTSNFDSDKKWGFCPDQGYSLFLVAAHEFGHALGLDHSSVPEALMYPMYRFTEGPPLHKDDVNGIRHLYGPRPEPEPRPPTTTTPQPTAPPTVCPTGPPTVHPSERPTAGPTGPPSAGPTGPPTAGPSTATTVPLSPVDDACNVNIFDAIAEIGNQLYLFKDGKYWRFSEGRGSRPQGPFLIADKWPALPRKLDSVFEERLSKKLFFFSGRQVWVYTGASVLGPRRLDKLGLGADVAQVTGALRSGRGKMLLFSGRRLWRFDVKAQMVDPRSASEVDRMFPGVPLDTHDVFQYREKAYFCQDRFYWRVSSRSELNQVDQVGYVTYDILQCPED

Stromelysin-2 = Stromelysin-2 (Homo sapiens, UniProt P09238); experiment: Inhibition of MMP10
Chain of Stromelysin-2 (P09238 whole entry): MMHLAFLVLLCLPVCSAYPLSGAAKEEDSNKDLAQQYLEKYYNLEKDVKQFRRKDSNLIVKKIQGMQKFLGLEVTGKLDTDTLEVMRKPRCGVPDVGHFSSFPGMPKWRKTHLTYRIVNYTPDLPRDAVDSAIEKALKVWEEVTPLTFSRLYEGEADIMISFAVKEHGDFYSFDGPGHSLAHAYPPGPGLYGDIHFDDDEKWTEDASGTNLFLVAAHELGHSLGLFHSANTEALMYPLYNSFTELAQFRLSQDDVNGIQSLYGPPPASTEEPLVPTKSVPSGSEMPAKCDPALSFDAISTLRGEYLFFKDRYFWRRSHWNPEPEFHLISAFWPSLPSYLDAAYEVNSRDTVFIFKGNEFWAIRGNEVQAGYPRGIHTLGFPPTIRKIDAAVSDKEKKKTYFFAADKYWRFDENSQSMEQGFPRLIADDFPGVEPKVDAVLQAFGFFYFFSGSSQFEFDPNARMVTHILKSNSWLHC
How it was run: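 MMP Ki values come from a single determination.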

Interstitial collagenase = molecular target: T1, Interstitial collagenase (Homo sapiens, UniProt P03956); experiment: Inhibition of MMP1
T1 sequence (P03956 whole entry): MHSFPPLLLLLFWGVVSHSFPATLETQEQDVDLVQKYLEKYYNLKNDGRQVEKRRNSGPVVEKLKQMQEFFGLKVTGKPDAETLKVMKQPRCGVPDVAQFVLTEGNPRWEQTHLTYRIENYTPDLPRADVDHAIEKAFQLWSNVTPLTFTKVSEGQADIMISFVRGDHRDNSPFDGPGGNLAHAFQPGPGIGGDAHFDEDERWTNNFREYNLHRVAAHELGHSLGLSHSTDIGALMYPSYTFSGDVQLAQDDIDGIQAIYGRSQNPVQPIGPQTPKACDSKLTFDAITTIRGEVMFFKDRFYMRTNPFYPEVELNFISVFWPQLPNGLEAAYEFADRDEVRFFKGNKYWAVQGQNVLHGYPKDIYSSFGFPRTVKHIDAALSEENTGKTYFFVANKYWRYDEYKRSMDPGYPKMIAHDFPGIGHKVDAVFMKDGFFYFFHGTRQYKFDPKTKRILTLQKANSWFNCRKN

[3] = molecular target: Disintegrin and metalloproteinase domain-containing protein 17 (Sus scrofa, UniProt O77636); experiment: Inhibition of semi purified pig TACE
Chain of Disintegrin and metalloproteinase domain-containing protein 17 (O77636 whole entry, the tested form may be a part): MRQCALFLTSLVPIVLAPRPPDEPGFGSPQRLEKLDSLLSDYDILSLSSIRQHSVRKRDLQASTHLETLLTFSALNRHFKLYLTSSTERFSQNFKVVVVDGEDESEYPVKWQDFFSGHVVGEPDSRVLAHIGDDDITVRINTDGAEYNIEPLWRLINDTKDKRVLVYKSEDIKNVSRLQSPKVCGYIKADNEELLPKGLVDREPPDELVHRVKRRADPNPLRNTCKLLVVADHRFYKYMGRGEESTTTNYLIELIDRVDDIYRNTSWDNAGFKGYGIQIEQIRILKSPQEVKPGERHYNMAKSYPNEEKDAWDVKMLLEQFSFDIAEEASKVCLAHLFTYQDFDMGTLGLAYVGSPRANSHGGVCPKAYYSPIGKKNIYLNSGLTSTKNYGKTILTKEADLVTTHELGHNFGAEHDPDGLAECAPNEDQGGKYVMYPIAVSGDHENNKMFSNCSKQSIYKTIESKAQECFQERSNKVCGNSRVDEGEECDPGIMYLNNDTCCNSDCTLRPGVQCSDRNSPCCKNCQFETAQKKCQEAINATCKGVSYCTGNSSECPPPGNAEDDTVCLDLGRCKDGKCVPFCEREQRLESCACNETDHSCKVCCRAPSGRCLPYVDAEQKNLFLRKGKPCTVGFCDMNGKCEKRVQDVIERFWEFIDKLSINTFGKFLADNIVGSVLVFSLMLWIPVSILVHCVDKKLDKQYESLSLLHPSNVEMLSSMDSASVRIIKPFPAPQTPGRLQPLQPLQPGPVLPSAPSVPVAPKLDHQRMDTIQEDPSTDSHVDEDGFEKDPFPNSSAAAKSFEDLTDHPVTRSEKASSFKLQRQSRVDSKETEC

[4] = molecular target: 72 kDa type IV collagenase (Homo sapiens, UniProt P08253); experiment: Inhibition of MMP2
Chain of 72 kDa type IV collagenase (P08253 whole entry): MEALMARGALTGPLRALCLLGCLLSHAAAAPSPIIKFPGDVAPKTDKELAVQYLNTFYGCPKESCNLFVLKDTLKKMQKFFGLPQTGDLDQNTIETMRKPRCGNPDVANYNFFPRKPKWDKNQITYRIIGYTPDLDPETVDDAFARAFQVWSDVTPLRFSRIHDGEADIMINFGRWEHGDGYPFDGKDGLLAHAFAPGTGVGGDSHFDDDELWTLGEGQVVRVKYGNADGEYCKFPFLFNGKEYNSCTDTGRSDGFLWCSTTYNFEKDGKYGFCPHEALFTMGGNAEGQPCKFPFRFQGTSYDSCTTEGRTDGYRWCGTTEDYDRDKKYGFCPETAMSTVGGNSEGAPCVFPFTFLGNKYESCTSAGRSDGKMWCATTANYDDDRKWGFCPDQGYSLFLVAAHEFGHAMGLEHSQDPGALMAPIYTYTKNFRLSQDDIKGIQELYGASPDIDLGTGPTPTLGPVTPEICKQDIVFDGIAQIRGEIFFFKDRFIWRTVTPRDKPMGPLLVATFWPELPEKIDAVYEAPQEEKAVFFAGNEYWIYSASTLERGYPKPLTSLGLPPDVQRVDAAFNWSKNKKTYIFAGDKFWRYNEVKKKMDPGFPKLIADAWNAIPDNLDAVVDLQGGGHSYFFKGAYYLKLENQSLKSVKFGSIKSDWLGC

Collagenase 3 = Collagenase 3 (Homo sapiens, UniProt P45452); experiment: Inhibition of MMP13
[5] = molecular target: Matrix metalloproteinase-14 (Homo sapiens, UniProt P50281); experiment: Inhibition of MMP14
[6] = molecular target: Matrix metalloproteinase-15 (Homo sapiens, UniProt P51511); experiment: Inhibition of MMP15
Chain of Matrix metalloproteinase-15 (P51511 whole entry): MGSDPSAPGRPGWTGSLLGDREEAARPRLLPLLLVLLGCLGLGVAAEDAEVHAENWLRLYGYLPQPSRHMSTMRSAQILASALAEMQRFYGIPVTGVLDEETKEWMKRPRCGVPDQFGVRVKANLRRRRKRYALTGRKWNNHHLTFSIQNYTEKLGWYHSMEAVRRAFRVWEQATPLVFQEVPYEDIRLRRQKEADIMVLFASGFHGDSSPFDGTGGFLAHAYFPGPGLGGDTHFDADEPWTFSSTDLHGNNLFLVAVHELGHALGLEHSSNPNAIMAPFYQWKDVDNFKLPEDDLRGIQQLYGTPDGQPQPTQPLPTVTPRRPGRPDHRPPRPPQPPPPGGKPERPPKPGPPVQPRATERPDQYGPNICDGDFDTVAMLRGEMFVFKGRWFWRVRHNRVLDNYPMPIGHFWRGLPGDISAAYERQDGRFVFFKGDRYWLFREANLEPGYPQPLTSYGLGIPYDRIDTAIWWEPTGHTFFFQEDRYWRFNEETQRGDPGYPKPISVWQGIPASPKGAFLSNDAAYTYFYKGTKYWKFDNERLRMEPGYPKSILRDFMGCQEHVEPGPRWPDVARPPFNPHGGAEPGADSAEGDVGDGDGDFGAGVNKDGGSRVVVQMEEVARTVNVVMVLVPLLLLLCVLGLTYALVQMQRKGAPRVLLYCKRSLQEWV
How it was run: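 Ki values against each MMP, each from a single determination.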

Stromelysin-1 = Stromelysin-1 (Homo sapiens, UniProt P08254); experiment: Inhibition of MMP3
Chain of Stromelysin-1 (P08254 whole entry): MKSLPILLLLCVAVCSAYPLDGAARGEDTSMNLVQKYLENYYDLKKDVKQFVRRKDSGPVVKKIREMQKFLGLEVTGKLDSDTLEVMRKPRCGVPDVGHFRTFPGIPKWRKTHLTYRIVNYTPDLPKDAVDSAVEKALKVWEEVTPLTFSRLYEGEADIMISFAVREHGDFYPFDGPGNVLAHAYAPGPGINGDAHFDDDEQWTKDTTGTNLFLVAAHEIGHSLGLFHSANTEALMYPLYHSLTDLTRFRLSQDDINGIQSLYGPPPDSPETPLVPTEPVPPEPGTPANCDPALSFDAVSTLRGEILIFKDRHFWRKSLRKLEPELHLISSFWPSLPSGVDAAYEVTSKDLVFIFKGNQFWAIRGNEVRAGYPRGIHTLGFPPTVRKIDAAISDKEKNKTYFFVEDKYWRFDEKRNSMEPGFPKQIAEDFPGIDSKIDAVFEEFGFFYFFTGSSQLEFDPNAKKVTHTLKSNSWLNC

[7] = Apparent permeability across human Caco-2 cells; format: ADME, cell-based
How it was run: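 Apparent permeability measured across Caco-2 cell monolayers in the apical-to-basolateral (A→B) direction.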

Matrilysin = molecular target: T2, Matrilysin (Homo sapiens, UniProt P09237); experiment: Inhibition of MMP7
T2 sequence (P09237 whole entry): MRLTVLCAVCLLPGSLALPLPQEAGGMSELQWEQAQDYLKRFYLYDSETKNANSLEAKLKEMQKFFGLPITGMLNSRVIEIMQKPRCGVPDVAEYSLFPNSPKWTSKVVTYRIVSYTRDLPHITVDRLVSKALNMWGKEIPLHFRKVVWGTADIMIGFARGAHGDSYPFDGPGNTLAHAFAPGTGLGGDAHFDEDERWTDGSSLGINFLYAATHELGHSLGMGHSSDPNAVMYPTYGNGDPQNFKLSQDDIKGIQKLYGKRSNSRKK

[8] = molecular target: T3, A disintegrin and metalloproteinase with thrombospondin motifs 5 (Homo sapiens, UniProt Q9UNA0); experiment: Inhibition of ADAMTS5
T3 sequence (Q9UNA0 whole entry): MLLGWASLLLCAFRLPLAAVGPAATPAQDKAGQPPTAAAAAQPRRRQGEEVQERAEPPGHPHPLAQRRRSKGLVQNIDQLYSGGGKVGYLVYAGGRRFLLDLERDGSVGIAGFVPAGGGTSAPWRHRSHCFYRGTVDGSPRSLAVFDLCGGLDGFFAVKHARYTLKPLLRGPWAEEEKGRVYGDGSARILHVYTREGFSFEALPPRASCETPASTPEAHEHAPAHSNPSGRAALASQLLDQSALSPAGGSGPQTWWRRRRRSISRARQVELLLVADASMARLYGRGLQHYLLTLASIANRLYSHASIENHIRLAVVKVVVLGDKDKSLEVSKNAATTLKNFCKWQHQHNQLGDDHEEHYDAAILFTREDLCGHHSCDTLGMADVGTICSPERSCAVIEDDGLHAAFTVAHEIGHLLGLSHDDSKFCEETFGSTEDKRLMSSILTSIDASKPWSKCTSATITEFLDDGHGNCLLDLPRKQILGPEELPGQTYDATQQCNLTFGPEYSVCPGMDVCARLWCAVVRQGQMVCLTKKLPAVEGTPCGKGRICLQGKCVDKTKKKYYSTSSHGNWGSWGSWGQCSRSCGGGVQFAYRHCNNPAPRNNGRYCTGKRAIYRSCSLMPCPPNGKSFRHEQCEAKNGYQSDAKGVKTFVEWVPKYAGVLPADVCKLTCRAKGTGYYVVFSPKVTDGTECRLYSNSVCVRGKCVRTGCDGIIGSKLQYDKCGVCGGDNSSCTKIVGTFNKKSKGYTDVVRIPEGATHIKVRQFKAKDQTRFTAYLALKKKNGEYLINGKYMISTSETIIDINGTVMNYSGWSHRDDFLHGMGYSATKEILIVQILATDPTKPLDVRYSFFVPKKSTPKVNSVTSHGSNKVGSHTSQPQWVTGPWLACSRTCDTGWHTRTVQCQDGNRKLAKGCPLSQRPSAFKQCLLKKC

[9] = Clearance in Beagle dog at 2.0 mg/kg, iv; format: ADME, organism-based, Canis lupus familiaris; parameters: dose 2 mg/kg, route intravenous; conditions: in vivo
How it was run: (§1)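 Discrete or cassette (n-in-1) dosing, given intravenously and orally. Sprague–Dawley rats received 5.0 mg/kg iv and 8.0 mg/kg po; beagle dogs received 2.0 mg/kg iv and 8.0 mg/kg po. Three animals per dosing group; averaged values reported. AUC is reported in nM h.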

Mus musculus = experiment: Reduction of LPS-induced TNFalpha level in orally dosed mouse after 1 hr; format: functional; conditions: po
How it was run: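 Mouse LPS endotoxemia model. LPS and test compound in vehicle were given together by oral gavage at t = 0 h, across several doses. Mice were euthanized 1 h post dose, blood was taken by cardiac puncture, and plasma TNF-α was measured. ED50 was calculated from the dose response.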

[10] = Oral bioavailability in Sprague-Dawley rat at 8.0 mg/kg; format: ADME, organism-based; conditions: in vivo; how it was run: as §1
[11] = Protein binding in human serum; format: ADME, cell-free
[12] = Half life in Beagle dog at 2.0 mg/kg, iv; format: ADME, organism-based, Canis lupus familiaris; parameters: dose 2 mg/kg, route intravenous; conditions: in vivo; how it was run: as §1
[13] = Tmax in Beagle dog at 8.0 mg/kg, po; conditions: in vivo
[14] = AUC in Beagle dog at 8.0 mg/kg, po; conditions: plasma
[15] = Clearance in Sprague-Dawley rat at 5.0 mg/kg, iv; format: ADME, organism-based; parameters: dose 5 mg/kg, route intravenous; conditions: in vivo; how it was run: as §1
[16] = Half life in Beagle dog at 8.0 mg/kg, po; conditions: in vivo
[17] = Half life in Sprague-Dawley rat at 8.0 mg/kg, po; format: ADME, organism-based; parameters: dose 8 mg/kg, route oral; conditions: in vivo; how it was run: as §1
[18] = AUC in Sprague-Dawley rat at 8.0 mg/kg, po; format: ADME, organism-based; parameters: dose 8 mg/kg, route oral; conditions: plasma; how it was run: as §1
[19] = Volume of distribution at steady state in Sprague-Dawley rat at 5.0 mg/kg, iv; format: ADME, organism-based; parameters: dose 5 mg/kg, route intravenous; conditions: in vivo, read-out: Vdss; how it was run: as §1
[20] = Tmax in Sprague-Dawley rat at 8.0 mg/kg, po; format: ADME, organism-based; parameters: dose 8 mg/kg, route oral; conditions: in vivo; how it was run: as §1
[21] = Volume of distribution at steady state in Beagle dog at 2.0 mg/kg, iv; format: ADME, organism-based, Canis lupus familiaris; parameters: dose 2 mg/kg, route intravenous; conditions: in vivo, read-out: Vdss; how it was run: as §1
[22] = Oral bioavailability in Beagle dog at 8.0 mg/kg, po; conditions: in vivo
[23] = Protein binding in rat serum; format: ADME, cell-free
[24] = Half life in Sprague-Dawley rat at 5.0 mg/kg, iv; format: ADME, organism-based; parameters: dose 5 mg/kg, route intravenous; conditions: in vivo; how it was run: as §1
[25] = AUC in Beagle dog at 2.0 mg/kg, iv; format: ADME, organism-based, Canis lupus familiaris; parameters: dose 2 mg/kg, route intravenous; conditions: plasma; how it was run: as §1
[26] = AUC in Sprague-Dawley rat at 5.0 mg/kg, iv; format: ADME, organism-based; parameters: dose 5 mg/kg, route intravenous; conditions: plasma; how it was run: as §1
[27] = Protein binding in dog serum; format: ADME, cell-free, Canis lupus familiaris
Neutrophil collagenase = Neutrophil collagenase (Homo sapiens, UniProt P22894); experiment: Inhibition of MMP8
Chain of Neutrophil collagenase (P22894 whole entry): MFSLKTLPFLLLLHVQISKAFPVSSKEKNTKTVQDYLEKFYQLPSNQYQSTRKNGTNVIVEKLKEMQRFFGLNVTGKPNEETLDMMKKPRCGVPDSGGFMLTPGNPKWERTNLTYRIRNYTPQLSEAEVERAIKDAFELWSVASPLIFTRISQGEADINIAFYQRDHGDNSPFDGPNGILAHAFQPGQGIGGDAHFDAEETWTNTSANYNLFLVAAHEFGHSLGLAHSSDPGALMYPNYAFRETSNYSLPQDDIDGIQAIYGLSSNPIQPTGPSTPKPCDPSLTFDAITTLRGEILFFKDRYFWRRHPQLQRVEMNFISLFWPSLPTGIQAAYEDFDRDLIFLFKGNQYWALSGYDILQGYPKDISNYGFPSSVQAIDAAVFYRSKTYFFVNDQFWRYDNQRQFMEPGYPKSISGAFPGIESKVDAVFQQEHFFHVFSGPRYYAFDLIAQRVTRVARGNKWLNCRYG

Chain of Matrix metalloproteinase-16 (P51512 whole entry): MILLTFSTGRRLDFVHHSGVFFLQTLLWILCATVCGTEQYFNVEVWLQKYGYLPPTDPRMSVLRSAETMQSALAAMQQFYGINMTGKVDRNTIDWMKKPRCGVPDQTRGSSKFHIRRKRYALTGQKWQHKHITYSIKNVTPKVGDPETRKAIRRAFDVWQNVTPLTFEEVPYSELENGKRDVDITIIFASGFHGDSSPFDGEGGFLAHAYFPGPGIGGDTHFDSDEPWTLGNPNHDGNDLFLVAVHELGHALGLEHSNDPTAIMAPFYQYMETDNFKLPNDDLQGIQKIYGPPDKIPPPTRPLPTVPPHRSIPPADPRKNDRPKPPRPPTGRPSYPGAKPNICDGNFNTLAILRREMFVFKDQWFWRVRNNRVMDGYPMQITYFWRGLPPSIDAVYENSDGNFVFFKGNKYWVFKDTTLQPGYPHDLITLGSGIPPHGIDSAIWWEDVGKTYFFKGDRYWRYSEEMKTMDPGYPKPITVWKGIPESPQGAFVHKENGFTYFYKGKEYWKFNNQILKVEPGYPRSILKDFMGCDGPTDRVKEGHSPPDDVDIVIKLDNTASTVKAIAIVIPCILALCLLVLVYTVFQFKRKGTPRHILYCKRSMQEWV

Row | Ki [1] [nM] | IC50 (Blood) [nM] | Ki [2] [nM] | IC50 (Stromelysin-2) [nM] | Ki (Interstitial collagenase) [nM] | IC50 [3] [nM] | Ki [4] [nM] | Ki (Collagenase 3) [nM] | Ki [5] [nM] | Ki [6] [nM] | Ki (Stromelysin-1) [nM] | Papp [7] [×10⁻⁶ cm/s] | Ki (Matrilysin) [nM] | bioavailability [10] [%] | clearance [15] [mL/min/kg] | SMILES | other results
1 | > 5550 | 92 | > 2130 | 1600 | > 2130 | 1 | > 2130 | > 5030 | > 5290 | > 7090 | 2610 | 0.1 | 5860 |  |  | Cc1nc2ccccc2n1Cc1ccc(C(=O)N[C@@H]2CN(C(=O)OC(C)(C)C)C[C@@H]2C(=O)NO)cc1 | 
2 |  | 232 |  | > 10000 |  |  |  |  |  |  |  | 0.7 |  | 53 | 26.7 | O=C(N[C@@H]1CCOC[C@@H]1C(=O)NO)c1ccc(Cn2c(C(F)(F)F)nc3ccccc32)cc1 | Ki [8]: 1000 nM; clearance [9]: 10 mL/min/kg; ED50 (Mus musculus): 1.9 mg/kg; fraction unbound [11]: 0.21; half-life [12]: 4.2 h; Tmax [13]: 0.5 h; AUC [14]: 39.5 µM·h; half-life [16]: 4.8 h; half-life [17]: 2.4 h; AUC [18]: 5.84 µM·h; Vd [19]: 1.5 L/kg; Tmax [20]: 0.3 h; Vd [21]: 1 L/kg; bioavailability [22]: 99%; fraction unbound [23]: 0.2; half-life [24]: 3.5 h; AUC [25]: 9.97 µM·h; AUC [26]: 6.85 µM·h; fraction unbound [27]: 0.2
3 | > 5550 | 70 | > 2130 | 4600 | > 2130 | 1 | > 2130 | > 5030 | > 5290 | > 7090 | 3920 | 0.2 | 3500 |  |  | CC(C)c1nc2ccccc2n1Cc1ccc(C(=O)N[C@@H]2CN(C(=O)OC(C)(C)C)C[C@@H]2C(=O)NO)cc1 | Ki (Neutrophil collagenase): > 3060 nM
4 | > 5450 | 62 | > 2130 | > 10000 | > 2130 | < 1 | > 2130 | > 5030 | > 5290 | > 7090 | > 4500 | 0.2 | 4080 |  |  | CSc1nc2ccccc2n1Cc1ccc(C(=O)N[C@@H]2CN(C(=O)OC(C)(C)C)C[C@@H]2C(=O)NO)cc1 | 
5 |  | 137 | > 2130 |  | > 4950 | 1.8 | > 3330 |  |  |  |  | 0.1 |  | 3 | 155 | C#CCN1C[C@H](C(=O)NO)[C@H](NC(=O)c2ccc(Cn3c(C(C)C)nc4ccccc43)cc2)C1 | 
6 |  | 102 | > 2130 |  | > 4950 | 1 | > 3330 |  |  |  |  | 0.1 |  | 20 | 53.3 | O=C(N[C@@H]1COC[C@@H]1C(=O)NO)c1ccc(Cn2c(C(F)(F)F)nc3ccccc32)cc1 | 
